Rows were chosen to be rich in hits. Some 2.1% of all compounds tested hit in one or more screens of this group.
Calpain2 inh = inhibitors of pig calpain II; inhibition, % at 16 µM; AID 1236; 0.37% of 220,000 active; purified calpain II, fluorogenic peptide substrate, 30 min;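 active means inhibition above about 50%, limit read from the data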
Runt-CBFb FRET = inhibitors of human RUNX1 Runt domain binding to CBFb | AID 1496 | Cerulean-Runt/Venus-CBFb FRET ratio 530/480, 1 h | 0.46% of 220,000 active | Q01196+Q13951 | inhibition, % at 20 µM;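 active means inhibition over about 50% at 20 µM in the single-dose screen, limit read from the data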;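 further: 0% = DMSO wells and 100% = excess unlabeled CBFb competitor control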
Target sequence (Q01196 whole entry, looked up, the tested form may be a part): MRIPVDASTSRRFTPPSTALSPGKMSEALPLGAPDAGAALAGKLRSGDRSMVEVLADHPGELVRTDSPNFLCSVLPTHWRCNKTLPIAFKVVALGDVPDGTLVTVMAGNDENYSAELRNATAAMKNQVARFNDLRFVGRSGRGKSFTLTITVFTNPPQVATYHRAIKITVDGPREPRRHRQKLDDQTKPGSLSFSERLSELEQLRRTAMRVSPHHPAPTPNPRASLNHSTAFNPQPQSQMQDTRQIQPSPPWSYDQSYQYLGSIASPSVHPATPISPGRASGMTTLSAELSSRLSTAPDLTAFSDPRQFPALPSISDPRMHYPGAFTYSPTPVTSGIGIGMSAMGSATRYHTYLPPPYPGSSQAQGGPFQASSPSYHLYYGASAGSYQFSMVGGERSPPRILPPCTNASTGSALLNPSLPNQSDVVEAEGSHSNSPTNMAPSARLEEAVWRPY
Target sequence (Q13951 whole entry, looked up, the tested form may be a part): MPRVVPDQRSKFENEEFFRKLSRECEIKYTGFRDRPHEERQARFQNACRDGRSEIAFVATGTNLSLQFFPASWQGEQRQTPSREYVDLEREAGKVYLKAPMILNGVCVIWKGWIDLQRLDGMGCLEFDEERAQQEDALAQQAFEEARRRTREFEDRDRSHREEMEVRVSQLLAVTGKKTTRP
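test system = Cerulean-tagged RUNX1 Runt domain (FRET donor) fusion protein | reagent = Venus-CBFb binding partner, 100 nM | incubation = protein complex preformed 1 h, compound exposure 1 h, room temperature, dark | detection = FRET fluorescence | read-out basis = loss of energy transfer signal | controls = 5 µM unlabeled CBFb as full-inhibition high control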
RanGTP-Imp inh = inhibitors of RanGTP-importin-beta interaction, primary screen, biochemical, FRET, CFP-Ran, YFP-importin-beta, homogeneous; cell-free CFP-Ran/YFP-importin-beta FRET ratio; inhibition, % (test concentration not listed); 1.1% of 300,000 active; AID 2216;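 active means more than half of the replicate wells show a fall in the fluorescence ratio signal beyond about 16%, limit read from the data, passing the limit was not always enough; inconclusive means exactly half of the replicate wells pass the set limit; inactive means fewer than half of replicates pass the limit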;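 further: 0% = DMSO wells and 100% = Ran loaded with GDP instead of GTP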
FAS TE block = inhibitors of human fatty acid synthase thioesterase domain. inhibition, % at 15 µM. recombinant FAS-TE, OMFH fluorogenic substrate, fluorescence endpoint. 0.67% of 360,000 active;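 active means compounds whose normalised, plate-corrected inhibition of enzyme fluorescence in the single-dose primary screen is 50% or more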;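 further: 0% = DMSO with enzyme and 100% = substrate without enzyme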
Runt-SMMHC FRET = blocks binding of human RUNX1 Runt domain to CBFb-SMMHC; Q01196+Q13951; 0.74% of 220,000 active; AID 1434; Cerulean-Runt/Venus-CBFb-SMMHC FRET ratio 530/480, 1 h; inhibition, % at 20 µM;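 active means mean inhibition across duplicate retests at 20 µM reaching about 50%, limit read from the data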;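 further: 0% = DMSO wells and 100% = wells with excess untagged CBFb-SMMHC; inhibitors lower the FRET ratio by blocking Runt binding to CBFb-SMMHC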
The depositor's hits bear a star; i = inactive; ? = inconclusive; nt = not tested or not shown.

SMILES	Calpain2 inh	Runt-CBFb FRET	RanGTP-Imp inh	FAS TE block	Runt-SMMHC FRET
CCCCN(CC)CCNC(=O)CNC(=O)Cn1ccc2ccccc2c1=O	52*	1	4	-5	-1
COc1ccc(OC)c(NC(=O)c2cc3c(=O)n4ccccc4nc3n2C)c1	-317	nt	4	1	69
COc1ccc2c(CC(=O)N[C@@H](Cc3ccccc3)C(=O)O)cc(=O)oc2c1C	nt	nt	3	-2	nt
O=C(COc1ccc2ccc(=O)oc2c1)NC(Cc1ccc(Cl)cc1)C(=O)O (centres undefined)	nt	nt	?	-5	nt
O=C(CN1CCN(C(=O)c2ccco2)CC1)N1CCc2[nH]c3ccccc3c2C1	-13	-24	29*	nt	-27
CCCCCCOC(=O)C(C#N)c1nc2ccccc2nc1N1CCCCC1 (centres undefined)	-61	-8	31*	23	-31
C/C(N)=C(/C#N)C(=O)COC(=O)CC12CC3CC(CC(C3)C1)C2	65*	-3	6	32	0
COc1ccc(-c2cc3ccc(O)cc3oc2=O)cc1	nt	nt	128*	-5	nt
COc1ccc(N(CC(=O)NC2CCCCC2)C(=O)CCCC(=O)Nc2ccccn2)cc1	nt	nt	5	6	nt
Cc1ccc(C)c(C(=O)COC(=O)c2cc([N+](=O)[O-])ccc2N2CCOCC2)c1	nt	nt	1	46	nt
O=C(c1cc2cc([N+](=O)[O-])ccc2s1)N1CCCCC1	55*	0	5	16	-1
Cc1c(Cl)c([N+](=O)[O-])nn1CC(=O)N1CCc2ccccc2C1	-18	0	4	51*	4
COc1ccc(C(=O)/C=C/NCc2ccc(C)cc2)cc1	nt	nt	25*	1	nt
Oc1ccc(C(=S)N2CCCCCC2)cc1	-23	nt	-3	-11	0
O=C(O)CCc1ccc(-c2cccs2)n1CC1CCCO1 (centres undefined)	-200	32	18*	-8	86*
Cc1c(N=Cc2c(O)n(C)c(=O)c3ccccc23)c(=O)n(-c2ccccc2)n1C	-80	-4	0	7	-9
O=C(CCC(=O)Nc1nnc(C2CCCCC2)s1)Nc1ccc(F)cc1	nt	nt	8	0	nt
Cn1nc(-c2ccc(Cl)cc2)c2cc(C(=O)NCCN3CCOCC3)sc21	-371	3	136*	0	-4
CCCCOC(=O)CCCN1C(=O)/C(=C2\SC(=S)N(CCCC(=O)OCCCC)C2=O)SC1=S	-4	0	-4	18	-9
COc1ccc2c(c1)S/C(=C\C(=O)c1ccncc1)N2C	20	45	1	-7	-33
Cc1ccccc1Oc1nc2c(C)cccn2c(=O)c1/C=C(\C#N)C(=O)NC1CCS(=O)(=O)C1 (centres undefined)	-135	113*	13	10	76*
CC(=O)c1c[nH]c2ccc(C)cc2c1=O	-27	0	7	-10	-4
O=C(COc1ccccc1Cl)Nc1ccc(CN2CCCCC2)cc1	-15	-1	31*	-3	-2
COCCN(CC(=O)Nc1cccc(C)c1C)C(=O)Cc1sc(C)nc1-c1ccc(F)cc1	nt	nt	nt	-1	nt
c1ccc(CSc2nnc(Cc3ccccn3)o2)cc1	-20	-1	22*	0	1
SMILES	Calpain2 inh	Runt-CBFb FRET	RanGTP-Imp inh	FAS TE block	Runt-SMMHC FRET
CC1CCN(S(=O)(=O)c2cccc(S(=O)(=O)N3CCCC3)c2)CC1	nt	nt	4	8	nt
CC(C)(C(=O)N1CCC1(C)C(=O)NC1Cc2ccccc2C1)c1ccccc1 (centres undefined)	nt	nt	nt	2	nt
Cn1c(=O)c2nc3ccccc3nc2n(C)c1=O	-51	31	7	-6	63*
CC1(C)CC(=O)C(C2C3=C(CC(C)(C)CC3=O)OC3=C2C(=O)CC(C)(C)C3)=C(O)C1	9	0	-4	-7	3
O=Cc1cn(CC(=O)N2CCCCC2)c2ccccc12	-13	-3	-2	-9	1
COc1ccc(Nc2c(-c3ccc(C)cc3)nc3cnccn23)cc1	75*	0	5	6	-1
N#Cc1c(Cl)nc(SCc2ccccc2)nc1-c1ccccc1	-18	113*	nt	nt	-2
CCc1ccccc1N1CSC2=C(C#N)C(c3cc(OC)c(OC)cc3OC)CC(=O)N2C1 (centres undefined)	-71	32	-112	-4	48
COC[C@H]1CCCN1c1ccc2c(c1)O[C@@H](COCc1ccccc1)CN([C@H](C)c1ccccc1)S2(=O)=O	nt	nt	nt	18	nt
COCCCNC(=O)c1cc2c(=O)n3cc(C)ccc3nc2nc1NCC1CCCO1 (centres undefined)	-129	19	173*	nt	60*
O=c1[nH]c(C(Cl)Cl)nc2sc3c(c12)CCN(Cc1ccccc1)C3	-127	54*	37*	22	nt
C=CCSc1nc2c(cnn2-c2ccccc2)c(=O)n1N	-16	-2	4	-3	0
COc1ccc(CN2CCC(C(=O)c3ccc(Cl)cc3)CC2)cc1	nt	nt	-2	0	nt
O=C1OCCN1C(=O)[C@H]1[C@H](c2ccc(Cl)cc2)C(c2ccccc2)=NN1c1ccccc1	nt	nt	nt	50	nt
Cn1c(=N)c(S(=O)(=O)c2ccccc2)cc2c(=O)n3ccccc3nc21	-382	47	nt	3	62*
CCCOc1c(Br)cc(C2C3=C(CCCC3=O)N(C)C3=C2C(=O)CCC3)cc1OC	i	-2	107*	5	79*
O=C(CCCCn1c(=O)c2ccccc2n(CC(=O)NC2CCCC2)c1=O)NCc1ccco1	68*	2	1	-5	3
CCN(CC(=O)NC(C)(C)C)C(=O)c1cccc(S(=O)(=O)N2CC3(C)CC2CC(C)(C)C3)c1 (centres undefined)	nt	nt	nt	-3	nt
CCc1cccc(C)c1NC(=O)CSc1nnc(-c2cc3cc(Br)ccc3o2)n1CC	55*	-1	?	12	0
CC(=O)Nc1ccc(NC2=CC(=O)CC(C)(C)C2)cc1	-35	0	50*	-5	-2
Nc1cccc2c1C(=O)N(C(=O)c1ccc(S(=O)(=O)N3CCCCCC3)cc1)C2=O	i	12	11	10	58*
N=c1c(C(=O)NCCN2CCOCC2)cc2c(=O)n3ccccc3nc2n1Cc1ccc(F)cc1	nt	nt	127*	4	nt
Cc1nn(CC(=O)N2CCN(c3ccccn3)CC2)c(=O)c2cc3sccc3n12	nt	nt	-1	-5	nt
CCOC(=O)C(C(=O)Cc1ccccc1)c1ccccc1 (centres undefined)	nt	nt	nt	-1	nt
Cc1cccn2c(=O)c3cc(C(=O)NC4CCCCC4)c(=N)n(CCN4CCOCC4)c3nc12	-185	97*	113*	0	128*
COC(=O)c1ccc2[nH]c(C)c(CN3CCCC3)c(=O)c2c1	-59	16	-3	-8	64*
O=C(Nn1cnc2ccccc2c1=O)c1c(F)cccc1F	nt	nt	5	-8	nt
CCCOc1c(Br)cc(C2C3=C(CCCC3=O)N(CC)C3=C2C(=O)CCC3)cc1OC	-427	94*	96*	-7	90*
O=C(Nc1cccc(S(=O)(=O)N2CCCCC2)c1)C1CC(=O)N(Cc2ccco2)C1 (centres undefined)	-29	1	40*	3	-3
